# Data from ChEMBL document CHEMBL1125005, “Synthesis, biological profile, and quantitative structure-activity relationship of a series of novel 3-hydroxy-3-methylglutaryl coenzyme A reductase inhibitors” (J Med Chem, 1990).
# Experiments:
# [1] = target: T1, 3-hydroxy-3-methylglutaryl-coenzyme A reductase (Rattus norvegicus) (UniProt P51639); test: The compound was tested for the relative potency with respect to standard compound BMY-21950
# T1 sequence (whole entry): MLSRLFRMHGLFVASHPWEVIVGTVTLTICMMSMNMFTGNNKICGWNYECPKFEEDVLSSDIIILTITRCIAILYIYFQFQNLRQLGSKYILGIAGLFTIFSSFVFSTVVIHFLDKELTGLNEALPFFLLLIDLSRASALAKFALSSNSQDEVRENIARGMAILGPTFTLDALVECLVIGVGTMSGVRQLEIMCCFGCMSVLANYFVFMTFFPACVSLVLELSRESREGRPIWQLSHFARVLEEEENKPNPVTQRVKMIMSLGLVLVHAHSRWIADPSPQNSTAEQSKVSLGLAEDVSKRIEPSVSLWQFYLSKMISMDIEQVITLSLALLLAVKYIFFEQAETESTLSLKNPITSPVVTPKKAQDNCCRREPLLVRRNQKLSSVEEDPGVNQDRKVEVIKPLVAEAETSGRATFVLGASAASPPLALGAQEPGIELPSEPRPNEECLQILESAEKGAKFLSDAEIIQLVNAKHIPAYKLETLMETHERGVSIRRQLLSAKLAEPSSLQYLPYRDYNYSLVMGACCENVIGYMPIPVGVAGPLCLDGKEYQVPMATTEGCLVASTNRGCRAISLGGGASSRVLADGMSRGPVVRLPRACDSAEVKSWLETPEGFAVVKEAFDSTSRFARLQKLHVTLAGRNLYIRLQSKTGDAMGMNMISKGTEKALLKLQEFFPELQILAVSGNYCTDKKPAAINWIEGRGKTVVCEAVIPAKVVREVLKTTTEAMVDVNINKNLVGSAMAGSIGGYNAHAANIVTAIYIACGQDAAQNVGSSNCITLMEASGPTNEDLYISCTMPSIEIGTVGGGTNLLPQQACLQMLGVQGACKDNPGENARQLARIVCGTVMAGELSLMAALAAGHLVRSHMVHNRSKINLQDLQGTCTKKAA
# [2] = target: T2, 3-hydroxy-3-methylglutaryl-coenzyme A reductase (Rattus norvegicus, UniProt P51639); test: In vitro inhibitory activity was measured against rat liver HMG-CoA reductase
# T2 sequence (P51639 whole entry): T1 sequence (whole entry)
# Outline: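 Enzyme: intact, fully activated rat liver microsomal HMG-CoA reductase, 50–100 μg protein in buffer A (50 mM imidazole HCl, 250 mM NaCl, 1 mM EDTA, 1 mM EGTA, 5 mM DTT, pH 7.2). Preincubated with inhibitor for 10 min at 37 °C. d,l-[3-14C]HMG-CoA (0.33 mM) and NADPH (3.0 mM) then added. [14C]mevalonate formation measured. IC50 from linear regression of % inhibition vs log concentration, ≥4 dilutions in duplicate.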
# [3] = target: T2, 3-hydroxy-3-methylglutaryl-coenzyme A reductase; test: (§1) In vitro inhibitory activity was measured against rat liver HMG-CoA reductase using [2-14C]-acetate incorporation
# Outline: (§2)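 Parenchymal hepatocytes from chow-fed male Wistar rats (180–280 g), collagenase-perfused, viability >95%. Cells held at 100 mg wet weight/2.0 mL in MEM with bicarbonate/HEPES, pH 7.4, 2% BSA, under 95% O2/5% CO2. Preincubated with inhibitor for 15 min, with DMSO at 0.5% final for lactones. [2-14C]acetate then added for 60 min at 37 °C. 14C in 3β-hydroxysterols counted. IC50 by regression from ≥4 concentrations; mean of n experiments.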
# [4] = species on record: Rattus norvegicus; test: In vitro inhibitory potency for cholesterol synthesis was measured in rat spleen; format: functional
# Outline: (§3)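 Rat spleen and testes cell dispersions, prepared nonenzymatically. Na-salt inhibitors were preincubated with cells for 15 min under the hepatocyte conditions. [14C]acetate (45–55 μCi per μmol, 5 μCi per mL) was then incorporated for 60 min. Sterol IC50 is reported as a ratio to the IC50 in rat hepatocytes.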
# [5] = species on record: Rattus norvegicus; test: In vitro inhibitory potency for cholesterol synthesis was measured in rat testes; format: functional, Testis; outline: as §3
# [6] = species on record: Bos taurus; test: In vitro inhibitory potency for cholesterol synthesis was measured in bovine lens epithelial cell cultures
# [7] = species on record: Rattus norvegicus; test: In vitro inhibitory potency for cholesterol synthesis was measured in rat adrenals; format: functional, Adrenal gland
# [8] = species on record: Rattus norvegicus; test: In vitro inhibitory potency for cholesterol synthesis was measured in rat ileum; format: functional
# [9] = target: T2, 3-hydroxy-3-methylglutaryl-coenzyme A reductase; test: as §1; remark: listed apart in the source
# Outline: as §2, with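 “counted.” for “counted. IC50 by regression from ≥4 concentrations; mean of n experiments.”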
SMILES,Relative potency [1],IC50 [2],further results
Cn1nnnc1C(C=C=C[C@@H](O)C[C@@H](O)CC(=O)O)=C(c1ccc(F)cc1)c1ccc(F)cc1,0.0033,5700 nM,–
CC(C)n1nnnc1C(C=C=C[C@@H](O)C[C@@H](O)CC(=O)O)=C(c1ccc(F)cc1)c1ccc(F)cc1,0.00015,130000 nM,–
CC(/C=C/[C@@H](O)C[C@@H](O)CC(=O)O)=C(c1ccc(F)cc1)c1ccc(F)cc1,0.0024,7900 nM,–
Cc1ccc(C(=C(/C=C/[C@@H](O)C[C@@H](O)CC(=O)O)c2nnnn2C)c2ccc(C)cc2)cc1,0.015,1300 nM,–
CC(C)(C)n1nnc(C(/C=C/[C@@H](O)C[C@@H](O)CC(=O)O)=C(c2ccc(F)cc2)c2ccc(F)cc2)n1 (stereo in doubt; 47) [listing 1 of 2 here],–,3700 nM,–
CC(C)(C)n1nnc(C(/C=C/[C@@H](O)C[C@@H](O)CC(=O)O)=C(c2ccc(F)cc2)c2ccc(F)cc2)n1 (stereo in doubt; 49) [listing 1 of 2 here],1,–,–
CCn1nnc(C(/C=C/[C@@H](O)C[C@@H](O)CC(=O)O)=C(c2ccc(F)cc2)c2ccc(F)cc2)n1,9.1e-05,200000 nM,–
CC(C)n1nnnc1C(/C=C/[C@@H](O)C[C@@H](O)CC(=O)O)=C(c1ccc(F)cc1)c1ccc(F)cc1,0.0014,14000 nM,–
COc1ccc(C(=C(/C=C/[C@@H](O)C[C@@H](O)CC(=O)O)c2nnnn2C)c2ccc(OC)cc2)cc1,0.014,1400 nM,–
Cc1ccc(C(=C(/C=C/[C@@H](O)C[C@@H](O)CC(=O)O)c2nnnn2C)c2ccc(C)cc2C)c(C)c1,0.012,1600 nM,–
CC(C)(C)n1nnc(C(/C=C/[C@@H](O)C[C@@H](O)CC(=O)O)=C(c2ccc(F)cc2)c2ccc(F)cc2)n1 (stereo in doubt; 47) [listing 2 of 2 here],0.005,–,–
Cn1nnnc1C(/C=C/[C@@H](O)C[C@@H](O)CC(=O)O)=C(c1ccc(F)cc1)c1ccc(F)cc1 (stereo in doubt; 48),–,> 300000 nM,–
Cn1nnnc1C(/C=C/[C@@H](O)C[C@@H](O)CC(=O)O)=C(c1ccc(F)cc1)c1ccc(F)cc1 (stereo in doubt; 3a),0.43,–,–
Cn1nnnc1C(/C=C/[C@@H]1C[C@@H](O)CC(=O)O1)=C(c1ccc(F)cc1)c1ccc(F)cc1,–,–,IC50 [9]: 24 nM
N#CC(/C=C/[C@@H](O)C[C@@H](O)CC(=O)O)=C(c1ccc(F)cc1)c1ccc(F)cc1,0.0024,8000 nM,–
Cn1nnc(C(/C=C/[C@@H](O)C[C@@H](O)CC(=O)O)=C(c2ccc(F)cc2)c2ccc(F)cc2)n1,0.00063,30000 nM,–
CC(C)n1nnc(C(/C=C/[C@@H](O)C[C@@H](O)CC(=O)O)=C(c2ccc(F)cc2)c2ccc(F)cc2)n1,< 6e-05,> 300000 nM,–

# More lines, main results first:
Relative potency [1],IC50 [2],SMILES,further results
0.032,580 nM,Cc1ccc(C(=C(/C=C/[C@@H](O)C[C@@H](O)CC(=O)O)c2nnnn2C)c2ccc(C)cc2F)c(F)c1,–
0.12,160 nM,Cc1cc(C(=C(/C=C/[C@@H](O)C[C@@H](O)CC(=O)O)c2nnnn2C)c2ccc(F)c(C)c2)ccc1F,–
–,43 nM,Cn1nnnc1C(/C=C/[C@@H](O)C[C@@H](O)CC(=O)[O-])=C(c1ccc(F)cc1)c1ccc(F)cc1.[Na+] (stereo in doubt; 3a),IC50 [3]: 21 nM; IC50 ratio [4]: 149; IC50 ratio [5]: 86; IC50 ratio [6]: 144; IC50 ratio [7]: 76; IC50 ratio [8]: 129
0.67,29 nM,Cc1cc(F)ccc1C(=C(/C=C/[C@@H](O)C[C@@H](O)CC(=O)O)c1nnnn1C)c1ccc(F)cc1C,–
0.0058,330 nM,O=C(O)C[C@H](O)C[C@H](O)/C=C/C(=C(c1ccc(F)cc1)c1ccc(F)cc1)C1N=NN=N1,–
–,19 nM,CC(C)(C)n1nnc(C(/C=C/[C@@H](O)C[C@@H](O)CC(=O)O)=C(c2ccc(F)cc2)c2ccc(F)cc2)n1 (stereo in doubt; 49) [listing 2 of 2 here],–
0.095,230 nM,CC(C)C(/C=C/[C@@H](O)C[C@@H](O)CC(=O)O)=C(c1ccc(F)cc1)c1ccc(F)cc1,–
0.71,27 nM,CC[C@H](C)C(=O)O[C@H]1C[C@@H](C)C=C2C=C[C@H](C)[C@H](CC[C@@H]3C[C@@H](O)CC(=O)O3)[C@H]21 [LOVASTATIN],IC50 ratio [4]: 1.2; IC50 ratio [5]: 1.3; IC50 ratio [6]: 1.6; IC50 [9]: 32 nM; IC50 ratio [7]: 1; IC50 ratio [8]: 1.2
0.1,190 nM,Cn1nnnc1C(/C=C/[C@@H](O)C[C@@H](O)CC(=O)O)=C(c1ccccc1)c1ccccc1,–
0.43,44 nM,Cn1nnnc1C(/C=C/[C@@H](O)C[C@@H](O)CC(=O)O)=C(\c1ccccc1)c1ccc(F)cc1,–
0.017,1100 nM,CCn1nnnc1C(/C=C/[C@@H](O)C[C@@H](O)CC(=O)O)=C(c1ccc(F)cc1)c1ccc(F)cc1,–
